According to ChEMBL document CHEMBL5661979, “Pharmacological inhibition of BMK1 suppresses tumor growth through promyelocytic leukemia protein” (Cancer Cell, 2010):

Experiments:
Assay type in all cases: subcellular
Details in all cases: time 25.0 min
[1] = target: T1, Serine/threonine-protein kinase 4 (Homo sapiens) (UniProt Q13043); assay: Inhibition of MST1 in human HeLa cells lysate at 50 uM pre incubated for 15 mins followed by ADP acyl phosphate probe addition and measured after 10 mins by LC-MS/MS analysis relative to control
T1 sequence (whole entry): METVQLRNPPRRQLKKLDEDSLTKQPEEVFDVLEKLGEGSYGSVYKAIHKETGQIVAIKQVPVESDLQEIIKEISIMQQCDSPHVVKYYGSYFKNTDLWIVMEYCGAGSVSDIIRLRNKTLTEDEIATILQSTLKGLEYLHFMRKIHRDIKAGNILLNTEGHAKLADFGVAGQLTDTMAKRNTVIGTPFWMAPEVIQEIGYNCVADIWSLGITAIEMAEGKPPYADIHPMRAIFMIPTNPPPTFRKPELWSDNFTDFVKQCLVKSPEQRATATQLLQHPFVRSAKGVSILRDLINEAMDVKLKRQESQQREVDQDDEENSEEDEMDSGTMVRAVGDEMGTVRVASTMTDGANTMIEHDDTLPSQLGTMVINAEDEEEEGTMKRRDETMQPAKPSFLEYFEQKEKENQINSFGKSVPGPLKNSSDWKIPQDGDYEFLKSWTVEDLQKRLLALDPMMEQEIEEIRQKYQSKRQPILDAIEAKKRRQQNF

[2] = target: T2, Serine/threonine-protein kinase D3 (Homo sapiens) (UniProt O94806); assay: Inhibition of PKD3 in human HeLa cells lysate at 50 uM pre incubated for 15 mins followed by ADP acyl phosphate probe addition and measured after 10 mins by LC-MS/MS analysis relative to control
T2 sequence (whole entry): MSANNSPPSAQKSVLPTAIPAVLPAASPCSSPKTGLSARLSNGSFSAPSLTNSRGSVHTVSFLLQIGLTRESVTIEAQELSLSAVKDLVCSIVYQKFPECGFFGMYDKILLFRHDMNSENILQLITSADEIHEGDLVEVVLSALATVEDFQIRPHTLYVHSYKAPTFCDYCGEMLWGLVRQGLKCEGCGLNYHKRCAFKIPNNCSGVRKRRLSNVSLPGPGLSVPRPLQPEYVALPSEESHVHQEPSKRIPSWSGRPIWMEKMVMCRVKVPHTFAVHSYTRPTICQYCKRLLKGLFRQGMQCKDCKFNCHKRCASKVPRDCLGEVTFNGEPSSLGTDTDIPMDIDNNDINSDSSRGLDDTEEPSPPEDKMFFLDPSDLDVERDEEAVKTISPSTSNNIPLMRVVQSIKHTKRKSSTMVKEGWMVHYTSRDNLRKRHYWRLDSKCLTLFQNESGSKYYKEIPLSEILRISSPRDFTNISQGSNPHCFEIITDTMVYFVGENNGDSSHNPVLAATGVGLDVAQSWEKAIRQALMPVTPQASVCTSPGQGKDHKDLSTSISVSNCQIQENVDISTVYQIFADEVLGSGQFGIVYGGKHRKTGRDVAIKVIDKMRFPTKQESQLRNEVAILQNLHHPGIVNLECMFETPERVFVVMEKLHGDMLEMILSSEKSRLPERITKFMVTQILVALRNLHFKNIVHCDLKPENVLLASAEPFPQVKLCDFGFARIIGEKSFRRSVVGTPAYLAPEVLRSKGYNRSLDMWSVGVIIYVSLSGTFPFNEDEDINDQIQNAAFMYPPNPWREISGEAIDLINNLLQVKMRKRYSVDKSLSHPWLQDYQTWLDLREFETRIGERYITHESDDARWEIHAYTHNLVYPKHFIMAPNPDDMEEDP

[3] = target: Serine/threonine-protein kinase ATR (Homo sapiens, UniProt Q13535); assay: Inhibition of ATR in human HeLa cells lysate at 50 uM pre incubated for 15 mins followed by ATP acyl phosphate probe addition and measured after 10 mins by LC-MS/MS analysis relative to control
Method in brief: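 KiNativ-type profiling in HeLa lysate (5 mg/mL total protein). Lysate preincubated 15 min with inhibitor at 50, 10, 2, 0.8 or 0 μM, then ATP or ADP acylphosphate probe added (5 μM final) for 10 min. Reaction stopped with urea and analysed by targeted MS, using up to four fragment ions per kinase peptide-probe conjugate. % inhibition calculated against untreated lysate. Duplicate reactions.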

[4] = target: T3, Scaffold protein ILK (Homo sapiens) (UniProt Q13418); assay: Inhibition of ILK in human HeLa cells lysate at 50 uM pre incubated for 15 mins followed by ATP acyl phosphate probe addition and measured after 10 mins by LC-MS/MS analysis relative to control
T3 sequence (whole entry): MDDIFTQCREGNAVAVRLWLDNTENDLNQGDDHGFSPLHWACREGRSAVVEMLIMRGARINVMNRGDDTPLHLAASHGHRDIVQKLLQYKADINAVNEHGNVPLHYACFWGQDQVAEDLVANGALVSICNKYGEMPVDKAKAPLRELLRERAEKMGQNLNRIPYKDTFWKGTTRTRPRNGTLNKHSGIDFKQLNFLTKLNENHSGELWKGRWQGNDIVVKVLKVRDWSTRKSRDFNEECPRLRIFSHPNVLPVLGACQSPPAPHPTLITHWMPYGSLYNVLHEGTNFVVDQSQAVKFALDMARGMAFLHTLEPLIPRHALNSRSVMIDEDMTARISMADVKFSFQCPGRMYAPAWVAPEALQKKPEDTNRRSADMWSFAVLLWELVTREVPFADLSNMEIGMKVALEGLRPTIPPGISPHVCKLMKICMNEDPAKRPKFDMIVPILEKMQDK

[5] = target: Phosphatidylinositol 3-kinase catalytic subunit type 3 (Homo sapiens, UniProt Q8NEB9); assay: Inhibition of PIK3C3 in human HeLa cells lysate at 10 uM pre incubated for 15 mins followed by ATP acyl phosphate probe addition and measured after 10 mins by LC-MS/MS analysis relative to control
[6] = target: Tyrosine-protein kinase ABL (Homo sapiens, UniProt P00519+P42684); assay: Inhibition of ABL1/2 in human HeLa cells lysate at 10 uM pre incubated for 15 mins followed by ATP acyl phosphate probe addition and measured after 10 mins by LC-MS/MS analysis relative to control
Method in brief: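 HeLa cell lysates (5 mg/mL total protein) were preincubated with inhibitor at 0, 0.8, 2, 10 or 50 μM for 15 min. ATP or ADP acylphosphate probe was then added (5 μM final) for 10 min, and reactions were stopped with urea. Up to four fragment ions per kinase probe-peptide were quantified by targeted MS. % inhibition was taken relative to untreated lysate. Run in duplicate.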

Phosphatidylinositol 3-kinase catalytic subunit type 3, sequence (Q8NEB9 whole entry): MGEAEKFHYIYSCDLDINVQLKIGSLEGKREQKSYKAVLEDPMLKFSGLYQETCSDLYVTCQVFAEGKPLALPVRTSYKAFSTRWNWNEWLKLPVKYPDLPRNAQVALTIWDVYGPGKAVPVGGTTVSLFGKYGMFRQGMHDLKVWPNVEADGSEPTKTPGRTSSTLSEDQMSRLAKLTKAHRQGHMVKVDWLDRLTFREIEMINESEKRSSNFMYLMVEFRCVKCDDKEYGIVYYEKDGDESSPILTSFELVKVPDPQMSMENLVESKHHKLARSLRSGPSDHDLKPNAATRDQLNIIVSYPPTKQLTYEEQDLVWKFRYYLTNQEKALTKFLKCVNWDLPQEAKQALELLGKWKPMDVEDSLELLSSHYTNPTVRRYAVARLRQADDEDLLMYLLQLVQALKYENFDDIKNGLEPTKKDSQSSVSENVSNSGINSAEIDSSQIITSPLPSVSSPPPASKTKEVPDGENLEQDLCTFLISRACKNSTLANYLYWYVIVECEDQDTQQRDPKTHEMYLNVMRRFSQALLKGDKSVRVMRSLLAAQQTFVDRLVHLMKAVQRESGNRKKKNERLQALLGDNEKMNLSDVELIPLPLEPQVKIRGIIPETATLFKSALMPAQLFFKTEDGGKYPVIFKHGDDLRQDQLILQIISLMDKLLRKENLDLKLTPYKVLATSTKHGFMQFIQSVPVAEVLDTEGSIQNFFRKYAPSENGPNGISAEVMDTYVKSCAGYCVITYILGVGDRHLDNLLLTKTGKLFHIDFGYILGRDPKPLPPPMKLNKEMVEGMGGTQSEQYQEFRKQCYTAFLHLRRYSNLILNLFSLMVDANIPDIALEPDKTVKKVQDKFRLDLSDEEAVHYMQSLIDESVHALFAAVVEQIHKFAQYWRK
Tyrosine-protein kinase ABL, sequence (P00519 whole entry, looked up, the tested form may be a part): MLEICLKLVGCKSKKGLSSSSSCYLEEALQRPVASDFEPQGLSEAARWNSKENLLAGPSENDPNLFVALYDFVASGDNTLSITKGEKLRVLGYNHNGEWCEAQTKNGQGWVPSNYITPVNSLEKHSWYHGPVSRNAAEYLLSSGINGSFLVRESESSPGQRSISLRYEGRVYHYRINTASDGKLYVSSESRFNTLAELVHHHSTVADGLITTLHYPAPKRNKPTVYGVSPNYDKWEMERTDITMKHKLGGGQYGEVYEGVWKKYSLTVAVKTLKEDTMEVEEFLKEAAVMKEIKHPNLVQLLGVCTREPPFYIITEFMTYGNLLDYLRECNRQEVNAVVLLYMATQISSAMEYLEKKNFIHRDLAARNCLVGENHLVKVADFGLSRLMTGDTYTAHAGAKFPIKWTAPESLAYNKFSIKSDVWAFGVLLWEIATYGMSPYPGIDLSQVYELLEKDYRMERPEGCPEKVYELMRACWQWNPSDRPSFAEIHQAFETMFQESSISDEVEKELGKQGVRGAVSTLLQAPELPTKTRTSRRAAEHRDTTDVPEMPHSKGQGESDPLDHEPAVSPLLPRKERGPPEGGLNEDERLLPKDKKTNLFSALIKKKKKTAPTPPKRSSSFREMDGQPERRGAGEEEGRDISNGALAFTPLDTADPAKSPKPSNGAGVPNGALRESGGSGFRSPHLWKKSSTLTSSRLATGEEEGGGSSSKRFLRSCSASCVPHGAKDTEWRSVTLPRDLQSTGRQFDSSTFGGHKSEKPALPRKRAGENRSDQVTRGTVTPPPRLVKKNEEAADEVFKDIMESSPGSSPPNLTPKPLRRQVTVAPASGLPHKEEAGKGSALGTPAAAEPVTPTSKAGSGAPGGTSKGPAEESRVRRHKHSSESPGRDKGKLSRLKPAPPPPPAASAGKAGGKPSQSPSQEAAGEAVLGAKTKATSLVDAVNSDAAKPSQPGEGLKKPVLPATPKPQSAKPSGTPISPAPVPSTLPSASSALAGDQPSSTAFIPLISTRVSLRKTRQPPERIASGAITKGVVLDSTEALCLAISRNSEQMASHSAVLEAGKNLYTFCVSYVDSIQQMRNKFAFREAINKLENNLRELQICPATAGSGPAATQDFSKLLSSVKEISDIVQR
Tyrosine-protein kinase ABL, sequence (P42684 whole entry, looked up, the tested form may be a part): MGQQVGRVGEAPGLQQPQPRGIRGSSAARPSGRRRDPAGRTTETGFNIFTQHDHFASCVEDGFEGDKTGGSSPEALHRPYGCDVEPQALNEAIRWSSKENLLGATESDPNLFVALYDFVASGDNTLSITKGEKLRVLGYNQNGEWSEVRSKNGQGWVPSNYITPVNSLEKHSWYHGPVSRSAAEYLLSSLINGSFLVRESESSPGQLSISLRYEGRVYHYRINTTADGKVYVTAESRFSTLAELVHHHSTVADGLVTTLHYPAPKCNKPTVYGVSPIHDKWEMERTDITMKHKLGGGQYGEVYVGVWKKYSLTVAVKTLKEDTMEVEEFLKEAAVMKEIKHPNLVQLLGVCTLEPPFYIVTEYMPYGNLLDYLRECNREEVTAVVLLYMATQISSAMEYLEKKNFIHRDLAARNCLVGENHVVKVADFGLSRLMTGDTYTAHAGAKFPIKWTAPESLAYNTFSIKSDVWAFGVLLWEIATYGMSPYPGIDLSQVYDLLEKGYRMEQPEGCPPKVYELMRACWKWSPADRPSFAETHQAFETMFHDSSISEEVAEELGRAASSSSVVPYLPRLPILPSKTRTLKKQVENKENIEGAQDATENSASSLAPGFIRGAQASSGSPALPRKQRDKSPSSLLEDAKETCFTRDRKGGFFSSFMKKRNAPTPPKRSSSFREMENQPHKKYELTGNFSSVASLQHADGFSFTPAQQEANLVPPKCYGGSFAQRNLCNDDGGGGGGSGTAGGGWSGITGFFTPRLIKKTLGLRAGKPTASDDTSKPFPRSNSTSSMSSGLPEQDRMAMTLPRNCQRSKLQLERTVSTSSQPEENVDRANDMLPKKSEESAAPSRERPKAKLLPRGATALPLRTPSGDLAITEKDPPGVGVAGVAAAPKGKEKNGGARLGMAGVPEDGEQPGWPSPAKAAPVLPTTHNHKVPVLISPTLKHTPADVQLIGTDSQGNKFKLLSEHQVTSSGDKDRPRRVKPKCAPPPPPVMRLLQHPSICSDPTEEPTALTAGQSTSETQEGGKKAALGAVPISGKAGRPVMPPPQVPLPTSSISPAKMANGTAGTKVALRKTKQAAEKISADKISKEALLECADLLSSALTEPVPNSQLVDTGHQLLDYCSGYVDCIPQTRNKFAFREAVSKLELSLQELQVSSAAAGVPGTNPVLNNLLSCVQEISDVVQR

Q: What does the source list for `CCOc1cc(N2CCC(O)CC2)ccc1Nc1ncc2c(n1)N(C)c1ccccc1C(=O)N2C`?
A: inhibition [1]: 10.2%; inhibition [2]: -0.5%; inhibition [3]: 13.9%; inhibition [4]: -6.7%; inhibition [5]: -4.3%; inhibition [6]: 1.7%
